Data: ChEMBL document CHEMBL2040757, “New N-arylamino biquinoline derivatives: synthesis, antimicrobial, antituberculosis, and antimalarial evaluation” (Eur J Med Chem, 2012)
Values after ≈ are worked out from the molar mass of the structure shown.

Key:
[1] = system: Bacillus subtilis; test: Antibacterial activity against Bacillus subtilis MTCC 441 by broth microdilution method; assay type: functional
Outline: (§1)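 Broth microdilution per NCCLS, with serial dilutions in Mueller Hinton broth and DMSO as diluent. Tubes were incubated overnight at 37 °C. MIC was the lowest concentration giving no visible growth, with the control organism's MIC read to verify concentrations. Tubes without growth were subcultured overnight at 37 °C to judge bacteriostatic versus bactericidal action.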

[2] = system: Aspergillus fumigatus; test: Antifungal activity against Aspergillus fumigatus MTCC 3008 by broth microdilution method; assay type: functional
[3] = system: Plasmodium falciparum; test: Antimalarial activity against trophozoite stage of chloroquine-sensitive Plasmodium falciparum 3D7 infected in human erythrocytes after 48 hrs; assay type: functional, organism-based; details: 3D7, 48 h
Outline: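 Parasites were kept in continuous culture in A+ human erythrocytes in RPMI with 10% human serum. Sorbitol-synchronized trophozoites at 1–2% parasitaemia and 2.5% haematocrit were exposed to serial dilutions (maximum 1 mg/ml; 0.02% final DMSO) for 48 h at 37 °C. Growth inhibition was measured; chloroquine and quinine served as positive controls. IC50 came from duplicate experiments.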

[4] = system: Salmonella typhi; test: Antibacterial activity against Salmonella typhi MTCC 98 by broth microdilution method; assay type: functional, Salmonella enterica subsp. enterica serovar Typhi; details: Salmonella enterica
[5] = system: Vibrio cholerae; test: Antibacterial activity against Vibrio cholerae MTCC 3906 by broth microdilution method; assay type: functional
[6] = system: Clostridium tetani; test: Antibacterial activity against Clostridium tetani MTCC 449 by broth microdilution method; assay type: functional
[7] = system: Candida albicans; test: Antifungal activity against Candida albicans MTCC 227 by broth microdilution method; assay type: functional
[8] = system: Streptococcus pneumoniae; test: Antibacterial activity against Streptococcus pneumoniae MTCC 1936 by broth microdilution method; assay type: functional; outline: as §1
[9] = system: Mycobacterium tuberculosis; test: Growth inhibition of Mycobacterium tuberculosis H37Rv at 6.25 ug/mL after 12 to 28 days relative to control; assay type: functional
[10] = system: Escherichia coli; test: Antibacterial activity against Escherichia coli MTCC 443 by broth microdilution method; assay type: functional; outline: as §1

Compound | MIC [1] | MIC [2] | IC50 [3] | MIC [4] | MIC [5] | MIC [6] | MIC [7] | MIC [8] | inhibition at 6.25 µg/mL [9] | MIC [10]
CC1(C)CC(=O)C2=C(C1)N(Nc1ccc(Cl)cc1)C(N)=C(C#N)C2c1cc2ccccc2nc1Cl (stereo unspecified) | 500 µg/mL (≈ 991 µM) | 500 µg/mL (≈ 991 µM) | 0.42 µg/mL (≈ 0.833 µM) | 500 µg/mL (≈ 991 µM) | 500 µg/mL (≈ 991 µM) | 250 µg/mL (≈ 496 µM) | 250 µg/mL (≈ 496 µM) | 500 µg/mL (≈ 991 µM) | 22% | 200 µg/mL (≈ 396 µM)
COC1=CC(=O)C[C@@H](C)[C@]12Oc1c(Cl)c(OC)cc(OC)c1C2=O [GRISEOFULVIN] |  | 100 µg/mL (≈ 283 µM) |  |  |  |  | 500 µg/mL (≈ 1420 µM) |  |  | 
CC1(C)CC(=O)C2=C(C1)N(Nc1ccc(F)cc1)C(N)=C(C#N)C2c1cc2cc(Cl)ccc2nc1Cl (stereo unspecified) | 100 µg/mL (≈ 191 µM) | > 1000 µg/mL | 0.154 µg/mL (≈ 0.295 µM) | 500 µg/mL (≈ 957 µM) | 125 µg/mL (≈ 239 µM) | 500 µg/mL (≈ 957 µM) | 500 µg/mL (≈ 957 µM) | 200 µg/mL (≈ 383 µM) | 65% | 250 µg/mL (≈ 479 µM)
CC1(C)CC(=O)C2=C(C1)N(Nc1ccc(Br)cc1)C(N)=C(C#N)C2c1cc2cc(Cl)ccc2nc1Cl (stereo unspecified) | 250 µg/mL (≈ 429 µM) | 500 µg/mL (≈ 857 µM) | 0.08 µg/mL (≈ 0.137 µM) | 250 µg/mL (≈ 429 µM) | 250 µg/mL (≈ 429 µM) | 250 µg/mL (≈ 429 µM) | 1000 µg/mL (≈ 1710 µM) | 200 µg/mL (≈ 343 µM) | 85% | 100 µg/mL (≈ 171 µM)
CC1(C)CC(=O)C2=C(C1)N(Nc1ccccc1)C(N)=C(C#N)C2c1cc2cc(Cl)ccc2nc1Cl (stereo unspecified) | 1000 µg/mL (≈ 1980 µM) | 1000 µg/mL (≈ 1980 µM) | 0.21 µg/mL (≈ 0.416 µM) | 250 µg/mL (≈ 496 µM) | 1000 µg/mL (≈ 1980 µM) | 1000 µg/mL (≈ 1980 µM) | 1000 µg/mL (≈ 1980 µM) | 1000 µg/mL (≈ 1980 µM) | 5% | 200 µg/mL (≈ 396 µM)
C=C[C@H]1CN2CC[C@H]1C[C@H]2[C@H](O)c1ccnc2ccc(OC)cc12 [QUININE] |  |  | 0.268 µg/mL (≈ 0.826 µM) |  |  |  |  |  |  | 
COc1ccc2nc(Cl)c(C3C(C#N)=C(N)N(Nc4ccccc4)C4=C3C(=O)CC(C)(C)C4)cc2c1 (stereo unspecified) | 250 µg/mL (≈ 500 µM) | 500 µg/mL (≈ 1000 µM) | 0.22 µg/mL (≈ 0.44 µM) | 250 µg/mL (≈ 500 µM) | 500 µg/mL (≈ 1000 µM) | 500 µg/mL (≈ 1000 µM) | 250 µg/mL (≈ 500 µM) | 250 µg/mL (≈ 500 µM) | 80% | 250 µg/mL (≈ 500 µM)
Cc1ccc2nc(Cl)c(C3C(C#N)=C(N)N(Nc4ccc(F)cc4)C4=C3C(=O)CC(C)(C)C4)cc2c1 (stereo unspecified) | 250 µg/mL (≈ 498 µM) | 1000 µg/mL (≈ 1990 µM) | 0.047 µg/mL (≈ 0.0936 µM) | 250 µg/mL (≈ 498 µM) | 200 µg/mL (≈ 398 µM) | 200 µg/mL (≈ 398 µM) | 1000 µg/mL (≈ 1990 µM) | 250 µg/mL (≈ 498 µM) | 33% | 250 µg/mL (≈ 498 µM)
NYSTATIN |  | 100 µg/mL |  |  |  |  | 100 µg/mL |  |  | 
COc1ccc2nc(Cl)c(C3C(C#N)=C(N)N(Nc4ccc(Br)cc4)C4=C3C(=O)CC(C)(C)C4)cc2c1 (stereo unspecified) | 250 µg/mL (≈ 432 µM) | 500 µg/mL (≈ 864 µM) | 0.014 µg/mL (≈ 0.0242 µM) | 125 µg/mL (≈ 216 µM) | 200 µg/mL (≈ 345 µM) | 200 µg/mL (≈ 345 µM) | 1000 µg/mL (≈ 1730 µM) | 250 µg/mL (≈ 432 µM) | 17% | 200 µg/mL (≈ 345 µM)
CO[C@H]1/C=C/O[C@@]2(C)Oc3c(C)c(O)c4c(O)c(c(/C=N/N5CCN(C)CC5)c(O)c4c3C2=O)NC(=O)/C(C)=C\C=C\[C@H](C)[C@H](O)[C@@H](C)[C@@H](O)[C@@H](C)[C@H](OC(C)=O)[C@@H]1C [RIFAMPIN] |  |  |  |  |  |  |  |  | 98% | 
CC1(C)CC(=O)C2=C(C1)N(Nc1ccc(F)cc1)C(N)=C(C#N)C2c1cc2ccccc2nc1Cl (stereo unspecified) | 500 µg/mL (≈ 1020 µM) | 1000 µg/mL (≈ 2050 µM) | 0.027 µg/mL (≈ 0.0553 µM) | 200 µg/mL (≈ 410 µM) | 200 µg/mL (≈ 410 µM) | 200 µg/mL (≈ 410 µM) | 1000 µg/mL (≈ 2050 µM) | 500 µg/mL (≈ 1020 µM) | 62% | 200 µg/mL (≈ 410 µM)
